# Calls of active or inactive are those of the source. The calls are words filed in the database; no cut-off is given here.
# Assays:
# T47D [1] = assay: Reduction of hypoxia-induced VEGF mRNA expression in human T47D cells treated after 16 hrs of hypoxia by RT-PCR analysis; assay type: functional, cell-based
# In short: (§1)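 T47D cells held at 1% O2 for 16 h with or without compound. Total RNA measured by real-time RT-PCR, normalized to 18S rRNA, and expressed relative to the normoxic control. Mean of two independent experiments.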
# MDA-MB-231 = assay: Cytotoxicity against human MDA-MB-231 cells assessed as inhibition of cell proliferation after 48 hrs by SRB assay; assay type: functional, cell-based
# T47D [2] = assay: Reduction of hypoxia-induced GLUT1 mRNA expression in human T47D cells treated after 16 hrs of hypoxia by RT-PCR analysis; assay type: functional, cell-based; in short: as §1
# T47D [3] = assay: Inhibition of hypoxia-induced HIF-1 activation in human T47D cells at 0.1 to 1000 nM by luciferase reporter gene assay; assay type: cell-based
# In short: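 T47D cells (DMEM/F12, 10% FBS) carrying the pHRE3-TK-Luc HIF-1 luciferase reporter were exposed to hypoxia (1% O₂) for 16 h with compound at 0.1, 0.3, 1, 3, 10, 30, 100 and 1000 nM. Cycloheximide at 100 μM served as positive control. Data are from one representative triplicate experiment, mean ± SD.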
# T47D [4] = assay: Cytotoxicity against human T47D cells assessed as inhibition of cell proliferation after 48 hrs by SRB assay relative to control; assay type: functional; parameters: scale not given: the % may be the effect or the level left
# T47D [5] = assay: Reduction of hypoxia-induced GLUT1 mRNA expression in human T47D cells at 0.1 uM treated after 16 hrs of hypoxia by RT-PCR analysis; assay type: functional, cell-based
# In short: (§2)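 T47D cells were held at 1% O₂ for 16 h with or without compound. Total RNA was isolated and target mRNA was quantified by real-time RT-PCR, normalized to 18S rRNA, and expressed relative to the normoxic control. Values are averages of two independent experiments.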
# T47D [6] = assay: Inhibition of electron transport protein complex 1-mediated cellular respiration in digitonin-permeabilized human T47D cells at 30 nM presence of succinate; assay type: cell-based
# T47D [7] = assay: Reduction of hypoxia-induced VEGF mRNA expression in human T47D cells at 0.1 uM treated after 16 hrs of hypoxia by RT-PCR analysis; assay type: functional, cell-based; in short: as §2
# [8] = Neurotoxicity in Wistar rat cerebellar granule neurons assessed as cell death at 10 nM after 24 hrs using propidium iodide and Hoescht 33342 staining; assay type: toxicity, cell-based; settings: neuron, 0.01 µM
# In short: (§3)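 Primary cerebellar granule neurons from 6-7-day-old Wistar rat pups, cultured 6-10 days at 37 °C. Cells exposed to compound for 24 h, then stained 20 min with Hoechst 33342 (5 μg/mL) and propidium iodide (1 μg/mL) in pH 7.3 buffer. At least 100 cells scored per treatment. Scoring: PI+ = late apoptotic/necrotic; PI− with condensed or fragmented nuclei = apoptotic; PI− with swollen, fragmented nuclei = early necrotic.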
# T47D [9] = assay: Inhibition of electron transport protein complex 2-mediated cellular respiration in digitonin-permeabilized human T47D cells at 10 to 30 nM presence of succinate; assay type: cell-based
# In short: (§4)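 Clark-type oxygen electrode used to follow O2 consumption in T47D cells permeabilized with 10 μM digitonin. Substrates and inhibitors added one after another at set times. For complex I, respiration was started with malate/pyruvate, compound (10 nM) was added, then succinate was added to feed complex II.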
# T47D [10] = assay: Inhibition of tumor angiogenesis in human T47D cells in conditioned medium at 10 nM treated after 16 hrs of hypoxia by HUVEC-based tube formation assay; assay type: functional, cell-based
# In short: (§5)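 Conditioned media collected from T47D cells treated for 16 h, normoxic or hypoxic (1% O2), with or without compound (10 nM). Media applied to HUVECs for tube formation. Relative tube length and branching points counted in three random fields, mean with SD. One-way ANOVA with Bonferroni post hoc test.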
# T47D [11] = assay: Inhibition of oxygen consumption in human T47D cells; assay type: functional, cell-based
# In short: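 Oxygen consumption measured with a Clark-type electrode in non-permeabilized T47D cells. Rotenone served as the complex I reference. Data given as % inhibition versus untreated control, averaged over three independent experiments with SD.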
# T47D [12] = assay: Inhibition of tumor angiogenesis in human T47D cells in normoxic conditioned medium at 10 nM by HUVEC-based tube formation assay; assay type: functional, cell-based; in short: as §5
# T47D [13] = assay: Inhibition of hypoxia-induced HIF-1beta protein accumulation in human T47D cell nucleus at 10 to 100 nM treated after 4 hrs of hypoxia by Western blotting; assay type: functional, cell-based
# In short: (§6)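 Nuclear extracts prepared from T47D cells held at 1% O2 for 4 h with or without compound. HIF-1α and HIF-1β protein levels determined by western blot.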
# T47D [14] = assay: Inhibition of electron transport protein complex 3-mediated cellular respiration in digitonin-permeabilized human T47D cells at 10 to 30 nM presence of succinate; assay type: cell-based; in short: as §4
# T47D [15] = assay: Inhibition of 1,10-phenanthroline-induced HIF-1 activation in human T47D cells at up to 10 uM by luciferase reporter gene assay; assay type: cell-based
# In short: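 T47D cells carrying the pHRE3-TK-Luc HIF-1 luciferase reporter. HIF-1 induced chemically with 10 μM 1,10-phenanthroline. Compound tested at concentrations up to 10 μM.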
# T47D [16] = assay: Reduction of hypoxia-induced secreted VEGF protein level in human T47D cells after 16 hrs by ELISA; assay type: functional, cell-based
# In short: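 T47D cells exposed to 1% O2 or 10 μM 1,10-phenanthroline for 16 h with or without compound. Secreted VEGF in conditioned medium measured by ELISA and normalized to cellular protein (micro BCA). Mean with SD, N = 3. One-way ANOVA with Bonferroni post hoc test.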
# T47D [17] = assay: Inhibition of electron transport protein complex 4-mediated cellular respiration in digitonin-permeabilized human T47D cells at 10 to 30 nM presence of succinate; assay type: cell-based
# [18] = Neurotoxicity in Wistar rat cerebellar granule neurons assessed as apoptotic cells at 0.01 uM after 24 hrs using propidium iodide and Hoescht 33342 staining; assay type: toxicity, cell-based; settings: neuron; in short: as §3
# T47D [19] = assay: Inhibition of electron transport protein complex 1-mediated cellular respiration in digitonin-permeabilized human T47D cells at 10 nM presence of succinate; assay type: cell-based; in short: as §4
# T47D [20] = assay: Inhibition of hypoxia-induced HIF-1alpha protein accumulation in human T47D cell nucleus at 10 to 100 nM treated after 4 hrs of hypoxia by Western blotting; assay type: functional, cell-based; in short: as §6
# [21] = Neurotoxicity in Wistar rat cerebellar granule neurons assessed as attached dead cells at 0.1 uM after 24 hrs using propidium iodide and Hoescht 33342 staining; assay type: toxicity, cell-based; settings: neuron; in short: as §3
structure (smiles),measurement,setting,value
C=CC/C=C\Cc1csc(C(C)(C)[C@@H](C/C=C\C(=C)CCNC(=O)OC)OC(C)=O)n1,inhibition,T47D [1],Dose-dependent effect
same,Activity,MDA-MB-231,Active
same,inhibition,T47D [2],Dose-dependent effect
same,inhibition,T47D [3],Active
same,Activity,T47D [4],55%
C=CC/C=C\Cc1csc(C(C)(C)[C@H](O)C/C=C/C(O)(CO)CCNC(=O)OC)n1 (stereo not given in full),inhibition,T47D [5],inactive
same,Activity,MDA-MB-231,Active
same,inhibition,T47D [6],Active
same,inhibition,T47D [7],inactive
same,inhibition,T47D [3],inactive
C=CC/C=C\Cc1csc(C(C)(C)[C@H](O)C/C=C\C(=C)CCNC(=O)OC)n1 [MYCOTHIAZOLE],Activity,[8],Toxic
same,inhibition,T47D [1],Dose-dependent effect
same,inhibition,T47D [9],inactive
same,inhibition,T47D [10],Active
same,inhibition,T47D [11],Dose-dependent effect
same,inhibition,T47D [12],inactive
same,inhibition,T47D [13],inactive
same,Activity,MDA-MB-231,Active
same,inhibition,T47D [2],Dose-dependent effect
same,inhibition,T47D [14],inactive
same,inhibition,T47D [15],inactive
same,Activity,T47D [16],Active
same,inhibition,T47D [17],inactive
same,inhibition,T47D [3],Active
same,Activity,T47D [4],55%
same,Activity,[18],85%
same,inhibition,T47D [19],Active
same,inhibition,T47D [20],Active
C=C(C)[C@H]1Cc2c(ccc3c2O[C@@H]2COc4cc(OC)c(OC)cc4[C@@H]2C3=O)O1 [ROTENONE],Activity,[8],Toxic
same,Activity,[21],60%
